Assay outcomes deposited in PubChem by several laboratories.
HSP90 refold inh – HSP90 inhibitors, primary screen, cell lysate, luminescence; Rabbit reticulocyte lysate, luciferase refolding luminescence, 3 h; AID 1789, 2009; actives 0.91% (n = 290,000); inhibition, % at 5.6 µM; Heat shock protein HSP 90 (rabbit reticulocyte lysate; luciferase refolding);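 active = inhibition above the screen-wide mean plus 3 SD, computed separately per campaign, cut at about 16% in these data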;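 note: 0% = DMSO wells and 100% = 60 µM geldanamycin wells; inhibitors lower the luminescence because luciferase stays unfolded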
NS3 helicase inh – inhibitors of HCV NS3 helicase, primary screen, biochemical, Cy5 molecular beacon fluorescence | Hepatitis C virus NS3 helicase | NS3 helicase DNA unwinding | inhibition, % at 10.9 µM | actives 0.56% (n = 290,000);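 active = inhibition above the mean of all tested compounds plus 3 SD, set per campaign, cut at about 35% in these data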;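 note: 0% = DMSO wells and 100% = thioflavine S control wells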
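Assay system: hepatitis C virus NS3 helicase domain fragment enzyme. Also added: annealed dual-labelled DNA beacon duplex, ATP-started. Timing: 1 h reaction at 25 °C, ATP-initiated. Technique: Cy5 fluorescence at 0 and 60 min, beacon hairpin quenching. Evaluation: % inhibition of unwinding. Replication: one well per compound.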
DNA FID counter – compounds displacing fluorescent DNA intercalator, primary screen, artefact control for HCV NS3 helicase inhibitor project, biochemical, FID fluorescence; inhibition, % at 7.9 µM; actives 0.17% (n = 290,000); AID 1845, 2009; DNA fluorescent intercalator displacement; in the data active = inhibition above about 37%;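 note: 0% = vehicle and 100% = reference compound; higher means more ethidium bromide displaced from hairpin DNA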
HSF-1 act – HSF-1 activators, primary screen, NIH3T3-HGL cells, MG132 stress, luminescence, single point; NIH3T3-HGL HSF-1 luciferase reporter, 8 h; 100% = twice DMSO control signal; activation, % at 9 µM; actives 1.7% (n = 300,000); AID 504408, 2011;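 active = mean replicate activation of at least 50% with a set share of replicates each reaching 50%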;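 note: 0% = median of the neutral control wells and 100% = twice that signal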
core dimer inh – inhibitors of HCV core protein dimerization, primary screen, biochemical, TR-FRET, high-throughput | TR-FRET GST/Flag-core106 dimerization, 1536-well | inhibition, % at 5 µM | actives 0.33% (n = 300,000) | AID 1899, 2009;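 active = inhibition above the mean of all tested compounds plus 3 SD, set per screening campaign, cut at about 45% in these data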
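Assay system: Tagged HCV core106 pair (GST and Flag) | Buffer or medium: KF-containing HEPES buffer, pH 7.45, DTT, CHAPS, BSA | Also added: Eu donor and XL665 acceptor anti-tag antibodies | Dosing: One concentration, 5 µM, in 0.5% DMSO | Timing: 4 h at 22.5 °C | Technique: TR-FRET 671 and 617 nm emission | Repeats: Singlicate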
HSF1 inhib – HSF1 inhibitors in luciferase reporter cells, primary screen, cell-based, NIH3T3, luminescence; NIH3T3-HGL HSE-luciferase, MG132-induced, luminescence 8 h; hits give low values; activity change, negative = inhibition, % at 7.5 µM (by protocol); actives 0.77% (n = 300,000);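 active = more than half of replicate wells show activity change below -50%, luminescence cut by over half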;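 note: luciferase reports HSF-1 transcriptional activity via heat shock element; 0% = median of DMSO wells and -100% = zero luminescence signal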
Active calls of the source: *; ? = inconclusive; / = no result shown. The list is not random: actives were taken first. Their share in the collection is about 3.9%.

SMILES	HSP90 refold inh	NS3 helicase inh	DNA FID counter	HSF-1 act	core dimer inh	HSF1 inhib
Cn1c(=O)c2c(nc(Sc3ncnn3CC(=O)N3CCOCC3)n2C)n(C)c1=O	1.1	3.8	-1.9	-90.6	-0.7	-88.5*
COc1ccc(/C=N/n2c(-c3cc(C)[nH]n3)n[nH]c2=S)cc1OC	2.4	-2.4	-7.5	-78.9	-1.1	-73.6*
O=C(/C=C/c1ccccc1)NC(=S)Nc1ccccc1O	2.3	18.4	-10.2	59.5*	-3.6	31.6
CCOC(=O)c1cnc(SC2CC(=O)N(c3ccccc3)C2=O)nc1N (centres undefined)	0.5	-0.8	-0.8	2.7	2.2	-0.6
COC(=O)CSc1nc2cc(C)ccc2cc1C#N	-3.6	12.3	4.4	64.7*	3.1	38.3
Cn1c(N=Nc2ccc(N3CCOCC3)cc2)[n+](C)c2ccccc21	-3.1	-5.0	59.0*	-33.7	/	-20.3
Cc1cc(OCCn2cnc3ccccc3c2=O)ccc1[N+](=O)[O-]	2.4	-2.4	0.1	10.4	4.7	2.9
COc1ccc(NC(C)=O)cc1S(=O)(=O)Nc1ccc(C(=O)N2CCCC2)cc1	-1.8	-5.9	-2.5	-10.5	-1.5	-2.8
Cc1ccc(NC(=O)c2ccc([N+](=O)[O-])o2)cc1S(=O)(=O)N1CCOCC1	1.3	-6.2	12.4	74.8*	0.2	65.9
CC(C)(C)c1nc(SCC(=O)NCc2ccco2)c2ccccc2n1	9.3	-3.7	-17.7	9.9	5.8	13.8
CCN1C(=O)/C(=C\N2CCCCCC2)SC1=S	1.5	-5.0	-5.2	67.3*	-1.3	47.6
CCOc1ccc(NC(=O)Cn2nnc(C(=O)NCc3cccs3)c2N)cc1	-4.3	-2.7	-8.5	3.0	5.4	2.5
CCC(C)[C@H](NC(=O)N1CCCCCC1)C(=O)O (some centres undefined)	1.6	1.2	0.3	-15.4	-0.3	1.3
CCSc1nnc(NC(=O)C2Cc3ccccc3CN2C(=O)c2ccco2)s1 (centres undefined)	-1.0	10.7	-35.0	-8.6	85.3*	10.5
COc1ccc(/C=N\NC(=O)c2ccc(F)cc2)cc1COc1cc(F)ccc1[N+](=O)[O-]	4.2	-11.0	-21.0	-10.9	/	5.7
CCn1c(-c2ccsc2)nc2c1c(=O)[nH]c(=O)n2Cc1ccccc1	1.1	-2.8	-3.9	55.7*	2.7	22.4
Cc1nc(Nc2nc(CSc3nc4ccccc4[nH]3)cc(=O)[nH]2)nc2ccccc12	4.9	25.4	-21.6	1.7	15.0	4.1
COC(=O)c1ccc(C(=O)OC)c(-n2c(=O)c3ccccc3c3ccccc3c2=O)c1	-2.8	-0.8	-32.4	77.7*	-0.6	52.8
OCCCCCN=c1cc(-c2ccccc2)oc2ccc(Cl)cc12	-4.7	-8.2	-1.1	97.7*	-2.2	69.3
CCOC(=O)C1(CCCc2ccccc2)CCN(Cc2cn(CC)nc2C)CC1	-1.9	-13.2	18.8	2.0	-5.0	3.8
O=c1c2ccccc2nnn1COc1cccc2ccccc12	2.9	-1.5	-15.0	22.3	0.6	44.3
CCCNC(=O)c1onc(CSc2ccc(F)cc2)c1C(=O)NCCOC	/	/	/	4.7	3.5	6.2
O=C1COc2ccc(C(=O)COC(=O)/C=C/c3ccc(Br)o3)cc2N1	/	/	/	1.6	84.3*	0.6
CC1=NN(C(N)=S)C(=O)C1N=Nc1ccccc1C (centres undefined)	7.2	1.4	-1.9	18.7	-10.6	6.9
Cc1ccc(O)c(NC(=O)CCCC(=O)O)c1	0.6	4.5	1.1	-0.4	-0.7	4.5
SMILES	HSP90 refold inh	NS3 helicase inh	DNA FID counter	HSF-1 act	core dimer inh	HSF1 inhib
CCOC(=O)Nc1ccc2c(c1)N(C(=O)CN(CC)CC)c1ccccc1C=C2	-2.1	-5.0	9.9	74.0*	-0.3	58.1
CCCC(=O)Nc1ccccc1NC(=O)c1ccc(OCC)c(OCC)c1	-0.9	-1.3	-22.3	18.0	-0.6	0.1
C/C=C\C=C\C(=O)N1CC2(CC(c3cccc(NC(=O)COc4ccc(Cl)cc4)c3)=NO2)C[C@H]1C(N)=O (some centres undefined)	/	/	/	5.9	47.0*	0.1
CC(Oc1ccccc1)C(=O)N=Nc1c(O)[nH]c2ccc(Br)cc12 (centres undefined)	0.2	2.2	-4.3	70.0*	-1.1	24.8
CCn1c(SCC(=O)N(C)C)nc2cc(S(=O)(=O)N3CCOCC3)ccc21	/	/	/	-11.5	-2.9	-3.0
O=C(CN1CCOCC1)Nc1ccc(-c2nc3ccccc3[nH]2)cc1	6.1	-2.8	3.8	56.3*	-2.2	30.5
Cc1cnc(N2C(=O)c3ccc([N+](=O)[O-])cc3C2=O)s1	-0.8	-3.8	-1.5	-8.6	5.3	1.3
Cc1c(C(=O)Nc2ccccc2[N+](=O)[O-])csc1-c1ccccc1	1.5	-5.3	-0.1	61.2*	-6.9	15.2
O=c1[nH]c2ccccc2c2cn(-c3ccccc3)nc12	0.5	-10.9	-17.7	?	-0.1	30.9
COc1cc(/C=C(\C#N)c2nc3ccc(C)cc3[nH]2)cc([N+](=O)[O-])c1O	0.6	4.5	-10.1	/	/	/
O=C(Nc1cccc([N+](=O)[O-])c1)c1ccccc1	0.4	10.0	3.3	10.6	-3.1	-4.6
CCC(CO)NCC#Cc1ccccc1 (centres undefined)	1.2	-1.4	-6.0	62.1*	-1.8	32.2
CCOc1cc(N2CCOCC2)c(OCC)cc1NC(=O)COC(=O)c1cc2ccccc2cc1O	2.0	3.6	-2.6	8.7	-1.4	8.3
N#CC(=C1CCCC1)c1nc(-c2cc3ccccc3oc2=O)cs1	-4.6	9.0	-3.8	72.4*	38.9	51.7
O=C(Cn1nc(-c2ccccc2Cl)ccc1=O)Nc1ccccc1-c1ccccc1	2.0	-2.5	-31.1	52.7*	0.6	14.1
CCCSC1=C(C#N)C(c2ccccc2C)CC(=O)N1 (centres undefined)	-5.9	-7.1	-5.8	7.2	0.2	11.8
O=[N+]([O-])c1ccccc1N/N=C\c1ccccc1F	1.2	-5.4	1.9	65.0*	1.8	27.7
CC(C)CNS(=O)(=O)c1cc(C(=O)OCC(=O)c2ccc3c(c2)OCCO3)c(Cl)cc1Cl	-0.2	9.2	-15.5	69.1*	4.1	21.5
CCOC(=O)N1CCN(C(=O)c2ccc3c(=O)n(-c4ccc(OC)cc4)c(=S)[nH]c3c2)CC1	3.0	-3.8	0.2	51.6*	-3.2	5.9
COc1ccc(N2C(=O)c3ccc(C(=O)Nc4ccccc4OC)cc3C2=O)cc1	-1.6	-0.8	-12.9	-3.7	2.2	-5.4
